{
  "source": "paper PMC8178987",
  "about": "(Chemical Science, 2020)",
  "assay_type_in_all_cases": "binding",
  "key": {"pPorA-K24": {"tested_on": "pPorA-K24", "assay": "Single-channel recording of peptide interaction with pPorA-K24", "settings": "for ion current blockages: cis, 0.15 M KCl, pH 7.4"}, "gpPorA": {"tested_on": "gpPorA", "assay": "Single-channel recording of peptide interaction/translocation with gpPorA", "settings": "for discrimination of R4 and R9 in competitive blocking: R4 10 µM, cis and R9 100 nM, 150 mM KCl"}, "pPorA-C24": {"tested_on": "pPorA-C24", "settings": "subconductance pores; R6 1 µM cis; R9 0.5 µM; 150 mM KCl, pH 7.4"}, "pPorA-A24": {"tested_on": "pPorA-A24", "assay": "Single-channel recording of peptide interaction with pPorA-A24", "in_short": "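Single pores in planar lipid bilayers formed on an aperture prepainted with hexadecane in n-pentane (5 mg mL−1). Test peptide added to the cis side in 0.15 M KCl, 10 mM HEPES, pH 7.4, recorded at −5 and −20 mV. Current was digitally filtered at 4 and 7 kHz with an 8-pole Bessel filter. τoff came from dwell-time histograms.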"}, "[1]": {"settings": "0.5 μM, cis, negative voltages, 0.15 M KCl, pH 7.4"}, "[2]": {"settings": "0.5 μM, trans, +10 mV to +35 mV, 0.15 M KCl, pH 7.4"}},
  "data": [
    {"substance": "nonaaspartate [D9]", "values": [
      {"measurement": "ion current blockages", "setting": "pPorA-K24; 0.5 μM", "value": "did not produce defined ion current blockages"},
      {"measurement": "ion current blockages", "setting": "pPorA-K24; 10 μM, +50 mV", "value": "very short, less frequent ion current blockage"},
      {"measurement": "ion current blockages", "setting": "pPorA-K24; 10 μM, negative voltages", "value": "no ion current blockages were observed"},
      {"measurement": "binding affinity", "setting": "pPorA-K24; compared with R9 binding to cation-selective gpPorA (C24)", "value": "weak D9 peptide binding"},
      {"measurement": "ion current blockages", "setting": "gpPorA; 100 μM, cis, different peptide concentrations and voltages, 0.15 M KCl, pH 7.4", "value": "did not produce any ion current blockages"}
    ]},
    {"substance": "nonaarginine [R9]", "values": [
      {"measurement": "ion current blockages", "setting": "pPorA-C24", "value": "combination of strong and weak ion current blockages"},
      {"measurement": "ion current blockages", "setting": "pPorA-A24; 0.5 μM, cis, −5 mV to −20 mV, 0.15 M KCl, pH 7.4", "value": "ion current blockages exclusively at negative voltages"},
      {"measurement": "binding affinity", "setting": "pPorA-A24; directly formed pPorA compared to self-assembled gpPorA", "value": "less affinity"},
      {"measurement": "ion current blockages", "setting": "gpPorA; 0.5 μM, cis, above +40 mV, 0.15 M KCl, pH 7.4", "value": "less frequent ion current blockages"},
      {"measurement": "frequency of ion current blockages", "setting": "gpPorA; 0.5 μM, cis, above −40 mV, 0.15 M KCl, pH 7.4", "value": "considerably reduced"},
      {"measurement": "ion current blockage (block)", "setting": "gpPorA; [1]", "value": 100, "unit": "%"},
      {"measurement": "ion current blockages", "setting": "gpPorA; 0.5 μM, cis, pH 7.4, 0.15 M KCl, compared with pH 4.5", "value": "voltage-dependent well-defined ion current blockages"},
      {"measurement": "ion current blockages", "setting": "gpPorA; 0.5 μM, cis, −5 mV, −10 mV and −15 mV, pH 4.5, citrate buffer, 0.15 M KCl", "value": "short-lived, less frequent ion current blockages"},
      {"measurement": "pore state on peptide addition", "setting": "gpPorA; 0.5 μM, cis, −5 mV, 0.15 M KCl, pH 7.4", "value": "predominantly remained closed"},
      {"measurement": "voltage dependence of kon and koff", "setting": "gpPorA; 0.5 μM, cis, −10 mV to −35 mV, 0.15 M KCl, pH 7.4", "value": "increased with the voltage"},
      {"measurement": "ion current blockages", "setting": "gpPorA; 0.5 μM, cis, −20 mV and −25 mV, pH 4.5, citrate buffer, 0.15 M KCl", "value": "no prominent blockage events"},
      {"measurement": "ion current blockage (block)", "setting": "gpPorA; [2]", "value": 100, "unit": "%"},
      {"measurement": "voltage dependence of kon and koff", "setting": "gpPorA; [2]", "value": "an increase in the kon and koff"},
      {"measurement": "τoff", "setting": "gpPorA; 0.5 μM, trans, +10 mV, 0.15 M KCl, 10 mM HEPES, pH 7.4, n = 3", "value": "35 ± 3", "unit": "ms"},
      {"measurement": "ion current blockages against the electrophoretic pulling", "setting": "gpPorA; 0.5 μM, trans, negative voltages, 0.15 M KCl, pH 7.4", "value": "ion current blockages against the electrophoretic pulling was observed"},
      {"measurement": "asymmetry in peptide binding/translocation between cis and trans sides", "setting": "gpPorA; 0.5 μM, 0.15 M KCl, pH 7.4", "value": "well-defined asymmetry"},
      {"measurement": "ion current blockages", "setting": "gpPorA; 1 μM, cis, added after D9 to the same pores, 0.15 M KCl, pH 7.4", "value": "voltage-dependent intense blockage events"},
      {"measurement": "τoff", "setting": "gpPorA; 100 μM, cis, −10 mV, 1 M KCl, 10 mM HEPES, pH 7.4, n = 3", "value": "0.14 ± 0.02", "unit": "ms"},
      {"measurement": "ion current blockage (block)", "setting": "gpPorA; 100 μM, cis, −10 mV, 1 M KCl, pH 7.4", "value": "~70", "unit": "%"},
      {"measurement": "ion current blockages", "setting": "gpPorA; 100 μM, cis, −20 mV, −30 mV and −50 mV, 1 M KCl, pH 7.4", "value": "less frequent to unresolved ion current blockages"},
      {"measurement": "discrimination of R4 and R9 in competitive blocking", "setting": "gpPorA; cis, −20 mV and −25 mV, pH 7.4", "value": "discriminated based on τoff"}
    ]},
    {"substance": "tetraarginine [R4]", "values": [
      {"measurement": "binding to pore", "setting": "gpPorA; 10 μM, cis/trans, 0.15 M KCl, pH 7.4", "value": "weak electrostatic binding"},
      {"measurement": "frequency of the blockage events", "setting": "gpPorA; 10 μM, cis, negative voltages to −75 mV, 0.15 M KCl, pH 7.4", "value": "increased with the voltage"},
      {"measurement": "ion current blockages", "setting": "gpPorA; 10 μM, cis, positive voltages, 0.15 M KCl, pH 7.4", "value": "No peptide-induced ion current blockages were detected"},
      {"measurement": "ion current blockages", "setting": "gpPorA; 10 μM, cis, −25 mV, 0.15 M KCl, pH 7.4", "value": "occasional ion current blockages"},
      {"measurement": "τoff (mean dwell time of blocking)", "setting": "gpPorA; 10 μM, cis, −75 mV, 0.15 M KCl, 10 mM HEPES, pH 7.4, n = 3", "value": "165 ± 15", "unit": "μs"},
      {"measurement": "ion current blockages", "setting": "gpPorA; 10 μM, trans, higher positive voltages, 0.15 M KCl, pH 7.4", "value": "short, less frequent blockage events"},
      {"measurement": "discrimination of R4 and R9 in competitive blocking", "setting": "gpPorA; cis, −20 mV and −25 mV, pH 7.4", "value": "discriminated based on τoff"}
    ]},
    {"substance": "hexaarginine [R6]", "values": [
      {"measurement": "ion current blockages", "setting": "pPorA-C24", "value": "combination of strong and weak ion current blockages"},
      {"measurement": "blockage events", "setting": "gpPorA; 0.5 μM, cis, above −25 mV, 0.15 M KCl, pH 7.4", "value": "not resolved accurately"},
      {"measurement": "blockage events", "setting": "gpPorA; 0.5 μM, cis, higher positive voltages, 0.15 M KCl, pH 7.4", "value": "no blockage events were observed"},
      {"measurement": "ion current blockage (block)", "setting": "gpPorA; [1]", "value": 100, "unit": "%"},
      {"measurement": "frequency of blockage events", "setting": "gpPorA; 0.5 μM, cis, −5 mV to −25 mV, 0.15 M KCl, pH 7.4", "value": "decreased with an increase in the voltage"},
      {"measurement": "ion current blockages", "setting": "gpPorA; 0.5 μM, trans, 0.15 M KCl, pH 7.4", "value": "time-resolved ion current blockages"},
      {"measurement": "asymmetry in peptide binding/translocation between cis and trans sides", "setting": "gpPorA; 0.5 μM, 0.15 M KCl, pH 7.4", "value": "no significant asymmetry"},
      {"measurement": "Kd", "setting": "gpPorA; read-out: KDcis, cis, −10 mV, 0.15 M KCl, pH 7.4", "value": 5.19, "unit": "µM"}
    ]}
  ]
}
